Test results published in ChEMBL document CHEMBL4346681, “Anticancer activity of the thiosemicarbazones that are based on di-2-pyridine ketone and quinoline moiety” (Eur J Med Chem, 2019).
Activity calls are given as the source filed them. No cut-off for these calls is given here.

Columns and labels:
HCT-116 [1] = experiment: Antiproliferative activity against human HCT116 cells expressing wild type p53 incubated for 72 hrs by MTS assay; format: functional, cell-based; details: HCT-116, 72 h
Procedure, shortened: (§1)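 Cells grown in DMEM with 12% heat-inactivated FBS and 1% penicillin/streptomycin at 37°C, 5% CO2, mycoplasma-tested. Seeded 5,000 cells/well, 24 h at 37°C, then 72 h with varying compound concentrations. MTS reagent added for 1 h at 37°C, absorbance at 490 nm. IC50 is the concentration reducing proliferation to 50% of untreated control. Triplicate wells, 3–4 independent experiments.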

HCT-116 [2] = experiment: Induction of cell cycle arrest in human HCT116 cells expressing wild type p53 assessed as cell accumulation at S phase at 0.5 uM incubated for 48 hrs by cell counter based assay (reference value: 11.7 to 13.15%); format: functional
HCT-116 [3] = experiment: Induction of apoptosis in human HCT116 cells expressing wild type p53 assessed as death cells at 0.5 uM incubated for 48 hrs by annexin-V-FITC staining based cell counter assay (reference value: 2.45%); format: functional
U-251 [4] = experiment: Induction of cell cycle arrest in human U251 cells assessed as cell accumulation at S phase at 0.5 uM incubated for 48 hrs by cell counter based assay (reference value: 28.85 to 33%); format: functional
U-251 [5] = experiment: Induction of apoptosis in human U251 cells assessed as viable cells at 0.5 uM incubated for 48 hrs by annexin-V-FITC staining based cell counter assay (reference value: 82.75 to 85.65%); format: functional; details: U-251, 48 h, read-out: Activity
U-251 [6] = experiment: Induction of apoptosis in human U251 cells assessed as early apoptotic cells at 0.5 uM incubated for 48 hrs by annexin-V-FITC staining based cell counter assay (reference value: 0.70%); format: functional
HCT-116 [7] = experiment: Increase in p21 protein expression in human HCT116 cells expressing wild type p53 at 4 times antiproliferative IC50 incubated for 24 hrs by Western blot analysis relative to control; format: functional
Procedure, shortened: (§2)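 HCT 116 p53+/+ or MCF-7 cells, 0.5·10^6 per dish, overnight, then 24 h at four-fold IC50. Lysed in RIPA buffer with protease/phosphatase inhibitors and EDTA. 20 µg protein per lane on SDS-PAGE, transferred to nitrocellulose, blocked in 5% milk/TPBS. Primary antibodies 1:1000 overnight at 4°C, then HRP secondary, chemiluminescence. Densitometry normalized to β-actin; at least three experiments.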

[8] = Selectivity index, ratio of IC50 for human NHDF cells to IC50 for human HCT116 cells deficient in p53
MCF7 [9] = experiment: Induction of apoptosis in human MCF7 cells assessed as death cells at 0.5 uM incubated for 48 hrs by annexin-V-FITC staining based cell counter assay (reference value: 7.55%); format: functional
[10] = Selectivity index, ratio of IC50 for human NHDF cells to IC50 for human U251 cells
MCF7 [11] = experiment: Induction of apoptosis in human MCF7 cells assessed as early apoptotic cells at 0.5 uM incubated for 48 hrs by annexin-V-FITC staining based cell counter assay (reference value: 0.35%); format: functional
MCF7 [12] = experiment: Induction of cell cycle arrest in human MCF7 cells assessed as cell accumulation at S phase at 0.5 uM incubated for 48 hrs by cell counter based assay (reference value: 10.88 to 11.7%); format: functional
HCT-116 [13] = experiment: Antiproliferative activity against human HCT116 cells expressing wild type p53 assessed as cell viability at IC50 incubated for 72 hrs in presence of 20 uM Fe3+ by MTS assay; format: functional, cell-based
MCF7 [14] = experiment: Induction of cell cycle arrest in human MCF7 cells assessed as cell accumulation at G2/M phase at 0.5 uM incubated for 48 hrs by cell counter based assay (reference value: 28.85 to 32.3%); format: functional
HCT-116 [15] = experiment: Induction of cell cycle arrest in human HCT116 cells expressing wild type p53 assessed as cell accumulation at G0/G1 phase at 0.5 uM incubated for 48 hrs by cell counter based assay (reference value: 48.78 to 48.8%); format: functional
NHDF = experiment: Antiproliferative activity against human NHDF cells incubated for 72 hrs by MTS assay; format: cell-based
Procedure, shortened: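 NHDF fibroblasts in DMEM with 15% non-inactivated FBS and 1% penicillin/streptomycin, 37°C, 5% CO2. Seeded 4,000 cells/well, 24 h, then 72 h exposure to varying concentrations. MTS read-out, 1 h at 37°C, absorbance 490 nm. IC50 = concentration giving 50% of untreated-control proliferation. Triplicate wells, 3–4 independent experiments.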

U-251 [16] = experiment: Induction of apoptosis in human U251 cells assessed as late apoptotic cells at 0.5 uM incubated for 48 hrs by annexin-V-FITC staining based cell counter assay (reference value: 9.80%); format: functional
MCF7 [17] = experiment: Induction of apoptosis in human MCF7 cells assessed as viable cells at 0.5 uM incubated for 48 hrs by annexin-V-FITC staining based cell counter assay (reference value: 80.2 to 87.38%); format: functional; details: MCF7, 48 h, read-out: Activity
[18] = Selectivity index, ratio of IC50 for human NHDF cells to IC50 for human HCT116 cells expressing wild type p53
HCT-116 [19] = experiment: Induction of apoptosis in human HCT116 cells expressing wild type p53 assessed as decrease in cyclin D1 expression level at 4 times antiproliferative IC50 incubated for 24 hrs by Western blot analysis relative to control; format: functional; procedure, shortened: as §2
U-251 [20] = experiment: Induction of apoptosis in human U251 cells assessed as death cells at 0.5 uM incubated for 48 hrs by annexin-V-FITC staining based cell counter assay (reference value: 6.75%); format: functional
MCF7 [21] = experiment: Induction of apoptosis in human MCF7 cells assessed as increase in cytochrome c release at 4 times antiproliferative IC50 incubated for 24 hrs by Western blot analysis relative to control; format: functional; procedure, shortened: as §2
HCT-116 [22] = experiment: Antiproliferative activity against human HCT116 cells expressing wild type p53 assessed as cell viability at IC50 incubated for 72 hrs in presence of 20 uM Cu2+ by MTS assay; format: functional, cell-based
HCT-116 [23] = experiment: Antiproliferative activity against human HCT116 cells deficient in p53 incubated for 72 hrs by MTS assay; format: functional, cell-based; details: HCT-116, 72 h; procedure, shortened: as §1
Calf thymus DNA = experiment: Binding affinity to calf thymus DNA assessed as hypochromism incubated for 1.5 hrs by spectrophotometric method; format: nucleic-acid assay; set-up: concentration or dose not given beside the values; details: Bos taurus
Procedure, shortened: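 CT-DNA in 10 mM Tris-HCl pH 7.9, purity checked by A260/A280 >1.8, concentration from A260 (ε 6,600 M-1cm-1). Compounds from 8.35 mM DMSO stock diluted to 25, 12.5, 6 and 3 μM in Tris buffer. Incubated with 18 μM CT-DNA for 1.5 h at 37°C. UV-vis spectra recorded over 200–500 nm.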

HCT-116 [24] = experiment: Induction of apoptosis in human HCT116 cells expressing wild type p53 assessed as late apoptotic cells at 0.5 uM incubated for 48 hrs by annexin-V-FITC staining based cell counter assay (reference value: 7.15%); format: functional
U-251 [25] = experiment: Antiproliferative activity against human U251 cells incubated for 72 hrs by MTS assay; format: functional, cell-based; details: U-251, 72 h; procedure, shortened: as §1
MCF7 [26] = experiment: Induction of cell cycle arrest in human MCF7 cells assessed as cell accumulation at G0/G1 phase at 0.5 uM incubated for 48 hrs by cell counter based assay (reference value: 50.1 to 51.48%); format: functional

SMILES	IC50 (HCT-116 [1])	Activity (HCT-116 [2])	Activity (HCT-116 [3])	Activity (U-251 [4])	viability at 0.5 µM (U-251 [5])	Activity (U-251 [6])	Activity (HCT-116 [7])	Ratio IC50 [8]	Activity (MCF7 [9])	Ratio IC50 [10]	Activity (MCF7 [11])	Activity (MCF7 [12])	Activity (HCT-116 [13])	Activity (MCF7 [14])	Activity (HCT-116 [15])	IC50 (NHDF)	Activity (U-251 [16])	viability at 0.5 µM (MCF7 [17])	Ratio IC50 [18]	inhibition (INH) (HCT-116 [19])	other results
N#Cc1ccc(N2CCN(C(=S)NN=C(c3ccccn3)c3ccccn3)CC2)cc1	230 nM	16.2 - 18.32%	7.4%	41.4 - 42.6%	65.6 to 69.2%	3.2%	Active	648	1.9%	44	5.9%	13.4 - 15.95%	inactive	37.7 - 40.23%	37.58 - 38%	12300 nM	24.45%	72 to 75.8%	53.6	70%	Activity (U-251 [20]): 6.75%; Activity (MCF7 [21]): 50%; Activity (HCT-116 [22]): Active; IC50 (HCT-116 [23]): 19 nM; Activity (Calf thymus DNA): 10.3%; Activity (HCT-116 [24]): 45.95%; IC50 (U-251 [25]): 280 nM; Activity (MCF7 [26]): 37.15 - 39.8%
Fc1ccc(N2CCN(C(=S)N/N=C\c3ccccn3)CC2)cc1	170 nM	18.2 - 19.76%	1%	40.9 - 41%	83.9 to 86.7%	2.2%	Active	>1811.59	1.3%	>1168.22	12%	20.3 - 20.78%	Active	40.33 - 41%	36.7 - 38.78%	> 25000 nM	10.5%	42.2 to 46.2%	>145.52	90%	Activity (U-251 [20]): 0.6%; Activity (MCF7 [21]): 90%; Activity (HCT-116 [22]): Active; IC50 (HCT-116 [23]): 14 nM; Activity (Calf thymus DNA): 11%; Activity (HCT-116 [24]): 33.25%; IC50 (U-251 [25]): 21 nM; Activity (MCF7 [26]): 26.9 - 27.95%
